PABP1 MLLE inh: blocks PAM2 peptide binding to the PABP1 MLLE domain. P11940. GST-MLLE / FITC-PAM2 fluorescence polarization. inhibition, % at 20 µM. 360,000 tested, 0.36% active; in the data active means inhibition above about 35%, passing the limit was not always enough;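 further: plate controls were DMSO wells with GST-MLLE for no effect and wells lacking GST-MLLE protein for full effect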
Target sequence (P11940 whole entry, looked up, the tested form may be a part): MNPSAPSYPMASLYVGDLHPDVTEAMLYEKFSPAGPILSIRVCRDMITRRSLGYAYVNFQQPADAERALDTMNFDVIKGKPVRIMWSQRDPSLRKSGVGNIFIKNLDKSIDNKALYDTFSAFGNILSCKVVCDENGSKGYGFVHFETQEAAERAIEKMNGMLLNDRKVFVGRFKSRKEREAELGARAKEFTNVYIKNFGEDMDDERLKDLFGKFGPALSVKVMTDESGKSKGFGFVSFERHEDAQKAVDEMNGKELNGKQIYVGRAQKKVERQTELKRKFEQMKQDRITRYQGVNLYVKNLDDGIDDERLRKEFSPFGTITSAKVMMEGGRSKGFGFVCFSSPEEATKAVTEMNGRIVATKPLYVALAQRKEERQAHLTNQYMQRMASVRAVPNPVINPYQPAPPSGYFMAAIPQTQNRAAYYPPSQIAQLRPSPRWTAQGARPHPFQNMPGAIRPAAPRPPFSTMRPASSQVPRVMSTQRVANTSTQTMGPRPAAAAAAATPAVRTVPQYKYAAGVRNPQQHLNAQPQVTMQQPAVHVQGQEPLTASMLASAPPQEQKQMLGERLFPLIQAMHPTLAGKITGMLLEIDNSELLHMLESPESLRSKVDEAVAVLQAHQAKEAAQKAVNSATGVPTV
PABP FP inh: blocks human PABP binding to poly(A) RNA; AID 2014; fluorescence polarization; 290,000 tested, 1% active; inhibition, % at 35 µM;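 further: calls also rest on retests at 20 µM and on dose response follow-up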
ZTA counter: counter-screen for EBNA-1 inhibitors: inhibitors of Epstein-Barr virus ZTA | P03206 | ZTA-DNA binding, fluorescence polarization | inhibition, % at 11 µM | 320,000 tested, 0.15% active; in the data active means inhibition above about 33%
NS3 helicase inh: HCV NS3 helicase inhibition; NS3 helicase DNA unwinding, Cy5 molecular beacon fluorescence; inhibition, % at 10.9 µM; 290,000 tested, 0.56% active;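 active means inhibition above the mean of all tested compounds plus 3 SD, set per campaign, cut at about 35% in these data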;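 further: 0% = DMSO wells and 100% = thioflavine S control wells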
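System: Hepatitis C virus NS3 helicase domain fragment enzyme | Reagent: Annealed dual-labelled DNA beacon duplex, ATP-started | Compound dosing: 10.9 µM single point, 0.8% DMSO | Incubation: 1 h reaction at 25 °C, ATP-initiated | Technique: Cy5 fluorescence | Evaluation: Percent inhibition from t60/t0 fluorescence ratio | Benchmarks: Low DMSO, high thioflavine S at 110 µM | Replication: Singlicate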
EBNA-1 inhibitor: blocks EBNA-1 binding to DNA; EBNA-1 DNA binding, fluorescence polarization; inhibition, % at 14.8 µM; 300,000 tested, 0.34% active; in the data active means inhibition above about 28%
eIF4H FP inh: inhibitors of RNA binding by human eIF4H; eIF4H fluorescence polarization binding assay; 290,000 tested, 0.94% active; inhibition, % at 35 µM; Q15056; AID 2012;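 further: calls also rest on retests at 20 µM and on dose response follow-up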
The depositor's hits bear a star; ! = a repeat was not active. Sampled rows, rich in hits. Any-hit rate of the full collection: about 2.1%. Unless noted, how the calls were made is not given here.

`COc1ccc(CNC(=O)CSc2nc(-c3ccccc3)cc(-c3cccs3)c2C#N)cc1` gave PABP1 MLLE inh 16, PABP FP inh -2, ZTA counter 5, NS3 helicase inh 0, EBNA-1 inhibitor -3 and eIF4H FP inh 0.
`COc1ccc(N(CCCN2C(=O)c3cccc4cccc(c34)C2=O)C(=O)c2ccncc2)cc1` gave PABP1 MLLE inh 0, PABP FP inh 6, ZTA counter -19, NS3 helicase inh -7, EBNA-1 inhibitor -8 and eIF4H FP inh 0.
Cc1cc2ccccc2n1CCNC(=O)C1CCCC1 was read as PABP1 MLLE inh 24, PABP FP inh 75*, ZTA counter -13, NS3 helicase inh -28, EBNA-1 inhibitor -5 and eIF4H FP inh inconclusive.
`CCCCC1=CC2=CC(=O)C(C)(OC(=O)CC)C(=O)C2=CN1Cc1ccccc1` (configuration not stated) gave PABP1 MLLE inh -20, PABP FP inh 30, ZTA counter 11, EBNA-1 inhibitor 8 and eIF4H FP inh 36.
For COc1ccc(NC(=O)c2cc(-c3cc(OC)c(OC)c(OC)c3)nc3ccccc23)cc1OC the results were PABP1 MLLE inh -1, PABP FP inh 6, ZTA counter -10, NS3 helicase inh -26, EBNA-1 inhibitor -7 and eIF4H FP inh -2.
For CC(O)(CS(=O)(=O)Cc1ccccc1Cl)C(=O)Nc1cccc(C(F)(F)F)c1 (configuration not stated) the results were PABP1 MLLE inh 4, PABP FP inh -5, ZTA counter 15, NS3 helicase inh 0, EBNA-1 inhibitor 12 and eIF4H FP inh 2.
For O=C1CN(C(=O)COC(=O)c2cccc(Br)c2)c2ccccc2N1 the results were PABP1 MLLE inh -15 and ZTA counter 6.
Screening CSc1ccccc1NC(=O)c1noc2c1CCC2 returned PABP1 MLLE inh 29, PABP FP inh 26*, ZTA counter 0, NS3 helicase inh 3, EBNA-1 inhibitor -12 and eIF4H FP inh 90*.
CCOCc1cnc(C)nc1NCC(=O)c1c(C)[nH]c2ccc(OC)cc12 was read as PABP1 MLLE inh -102, PABP FP inh 54*, ZTA counter -14, NS3 helicase inh 2, EBNA-1 inhibitor 4 and eIF4H FP inh active.
Screening COC(=O)CCC(=O)OC1(C)C(=O)C=C2C=C(C3CC3)N(Cc3ccco3)C=C2C1=O (configuration not stated) returned PABP1 MLLE inh 30, PABP FP inh 53*, ZTA counter 4, EBNA-1 inhibitor 8 and eIF4H FP inh 88*.
`Cc1ccc(S(=O)(=O)Nc2ccc3c(c2)C(=O)N([C@H](C)CO)C[C@H](C)[C@@H](CN(C)C(=O)Nc2ccc4c(c2)OCO4)O3)cc1` gave PABP1 MLLE inh 4.
Screening Cc1cc(C(=O)Nc2sccc2C#N)c2ccccc2n1 returned PABP1 MLLE inh -59, PABP FP inh 22*, ZTA counter 12, NS3 helicase inh 9, EBNA-1 inhibitor -13 and eIF4H FP inh 61.
COc1ccc(C(=O)NCc2nnc(SCC(=O)N3CCCCC3)o2)cc1 was read as PABP1 MLLE inh -55, PABP FP inh -4, ZTA counter -12, NS3 helicase inh 6, EBNA-1 inhibitor -14 and eIF4H FP inh -2.
`O=C(O)c1oc2ccc(Br)cc2c1-n1cccc1` gave PABP1 MLLE inh 4, PABP FP inh 20*, ZTA counter 20, NS3 helicase inh 32, EBNA-1 inhibitor 12 and eIF4H FP inh 81*.
Screening CCC12CCCN3CCC4(C(=C(C(=O)OC)C1)Nc1ccccc14)C32 (configuration not stated) returned PABP1 MLLE inh -99, PABP FP inh 57*, NS3 helicase inh 6 and eIF4H FP inh 17.
For CSc1cccc(NC(=O)/C=C/c2ccco2)c1 the results were PABP1 MLLE inh -3, PABP FP inh active, ZTA counter -5, NS3 helicase inh 32, EBNA-1 inhibitor -8 and eIF4H FP inh 57*.
Cc1ccc(/C=C2/Sc3ccc(C(=O)N4CCN(C)CC4)cc3NC2=O)cc1 was read as PABP1 MLLE inh 46*, PABP FP inh 42*, ZTA counter -14, NS3 helicase inh -80, EBNA-1 inhibitor -9 and eIF4H FP inh 88.
Screening CC(C)C(c1nnnn1Cc1ccccc1)N(CCCO)Cc1cc2cc3c(cc2[nH]c1=O)OCO3 (configuration not stated) returned PABP1 MLLE inh 28, PABP FP inh 94*, ZTA counter 1, NS3 helicase inh -6, EBNA-1 inhibitor 2 and eIF4H FP inh 111*.
`COc1ccc(CNC(=O)CN(Cc2ccc(C)cc2)C(=O)c2csnn2)cc1` gave PABP1 MLLE inh 44*, PABP FP inh 2, ZTA counter -5, NS3 helicase inh 2, EBNA-1 inhibitor 3 and eIF4H FP inh -1.
Screening COCCCNC(=O)c1c(N)n(-c2ccccc2)c2nc3ccccc3nc12 returned PABP1 MLLE inh 4, PABP FP inh 2, ZTA counter -5, NS3 helicase inh -1, EBNA-1 inhibitor -3 and eIF4H FP inh -3.
Screening Cc1ccc(C(=O)ONC(=O)c2ccc(Cl)cc2)cc1[N+](=O)[O-] returned PABP1 MLLE inh -2, PABP FP inh -6, ZTA counter 5, NS3 helicase inh -5, EBNA-1 inhibitor -7 and eIF4H FP inh 1.
COc1ccc(Cc2c(O)nc(SC)n(C(C)=O)c2=O)cc1 was read as PABP1 MLLE inh -1, PABP FP inh -1, ZTA counter 12, NS3 helicase inh 6, EBNA-1 inhibitor 0 and eIF4H FP inh 0.
Screening CC(C)N1CCN(S(=O)(=O)c2ccc3ccccc3c2)CC1 returned PABP1 MLLE inh 8, PABP FP inh 25, ZTA counter 133*, NS3 helicase inh -1, EBNA-1 inhibitor 153* and eIF4H FP inh 18.
`CSc1nc2nc3c(cn2n1)C(=O)CC(c1ccccc1)C3` (configuration not stated) gave PABP1 MLLE inh 3, PABP FP inh 61*, ZTA counter -13, NS3 helicase inh 32, EBNA-1 inhibitor -2 and eIF4H FP inh 48*.
`Cc1csc(NC(=O)/C=C/c2ccco2)n1` gave PABP1 MLLE inh -6, PABP FP inh active, ZTA counter -1, NS3 helicase inh 8, EBNA-1 inhibitor 14 and eIF4H FP inh 82.
`COC(=O)c1ccc(NC(=O)Cn2c(-c3nonc3N)nc3ccccc32)cc1` gave PABP1 MLLE inh -15, PABP FP inh 7, ZTA counter 21, NS3 helicase inh 0, EBNA-1 inhibitor 10 and eIF4H FP inh -9.
`O=C(NNS(=O)(=O)c1ccc(F)cc1)c1ccc(S(=O)(=O)N2CCCCC2)cc1` gave PABP1 MLLE inh 4, PABP FP inh 61, ZTA counter -20, NS3 helicase inh 1, EBNA-1 inhibitor 2 and eIF4H FP inh active.
For O=C(O)CN1C(=O)/C(=C/c2ccccc2Cl)Oc2ccccc21 the results were PABP1 MLLE inh 8, PABP FP inh -1, ZTA counter 16, NS3 helicase inh 26, EBNA-1 inhibitor 7 and eIF4H FP inh -53.

Screening data from PubChem.
